Data reported in ChEMBL document CHEMBL1143122, “Novel analogs of D-e-MAPP and B13. Part 1: synthesis and evaluation as potential anticancer agents” (Bioorg Med Chem, 2008).

Legend:
[1] = system: SN12C; assay: Antiproliferative activity against human SN12C cells after 48 hrs; type: functional
Outline: (§1)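 NCI 60-cell screen. Cells were grown in RPMI 1640 with 5% FBS and 2 mM L-glutamine, then plated at 5,000–40,000 cells/well according to doubling time and preincubated for 24 h at 37 °C in 5% CO2. Compounds were dissolved in DMSO at 400× the top final concentration and tested at five 10-fold dilutions from 10−4 to 10−8 M for 48 h. Growth was read spectrophotometrically; GI50 is 50% net protein reduction.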

[2] = system: SNB-75; assay: Antiproliferative activity against human SNB75 cells after 48 hrs; type: functional; conditions: SNB-75, 48 h; outline: as §1
[3] = system: COLO 205; assay: Antiproliferative activity against human COLO205 cells after 48 hrs; type: functional; conditions: COLO 205, 48 h; outline: as §1
[4] = system: SK-OV-3; assay: Antiproliferative activity against human SKOV3 cells after 48 hrs; type: functional; conditions: SK-OV-3, 48 h; outline: as §1
[5] = Antiproliferative activity against human […] cells after 48 hrs; type: functional; outline: as §1
[6] = system: 786-0; assay: Antiproliferative activity against human 786-0 cells after 48 hrs; type: functional; conditions: 786-0, 48 h; outline: as §1
[7] = system: BT-549; assay: Antiproliferative activity against human BT549 cells after 48 hrs; type: functional; conditions: BT-549, 48 h; outline: as §1
[8] = system: NCI-H23; assay: Antiproliferative activity against human NCI-H23 cells after 48 hrs; type: functional; conditions: NCI-H23, 48 h; outline: as §1
[9] = system: CCRF-CEM; assay: Antiproliferative activity against human CCRF-CEM cells after 48 hrs; type: functional; outline: as §1
[10] = system: HT-29; assay: Antiproliferative activity against human HT29 cells after 48 hrs; type: functional; conditions: HT-29, 48 h; outline: as §1
[11] = system: TK-10; assay: Antiproliferative activity against human TK10 cells after 48 hrs; type: functional; conditions: TK-10, 48 h
Outline: (§2)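 NCI 60-cell-line screen. Lines grown in RPMI 1640 with 5% fetal bovine serum and 2 mM L-glutamine, plated at 5,000–40,000 cells/well according to doubling time, left 24 h at 37 °C in 5% CO2. Drug stocks in DMSO at 400-fold the top final concentration. Five 10-fold dilutions, 10−4 to 10−8 M, incubated 48 h. Growth read spectrophotometrically as net protein; GI50 taken as 50% reduction.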

[12] = system: IGROV-1; assay: Antiproliferative activity against human IGROV1 cells after 48 hrs; type: functional; conditions: IGROV-1, 48 h; outline: as §1
[13] = system: DU-145; assay: Antiproliferative activity against human DU145 cells after 48 hrs; type: functional; conditions: DU-145, 48 h; outline: as §1
[14] = system: T47D; assay: Antiproliferative activity against human T47D cells after 48 hrs; type: functional; outline: as §2
[15] = system: NCI-H460; assay: Antiproliferative activity against human NCI-H460 cells after 48 hrs; type: functional; conditions: NCI-H460, 48 h; outline: as §1
[16] = system: HCC 2998; assay: Antiproliferative activity against human HCC2998 cells after 48 hrs; type: functional; conditions: HCC 2998, 48 h; outline: as §1
[17] = system: CAKI-1; assay: Antiproliferative activity against human CAKI1 cells after 48 hrs; type: functional; conditions: CAKI-1, 48 h; outline: as §1
[18] = system: PC-3; assay: Antiproliferative activity against human PC3 cells after 48 hrs; type: functional; conditions: PC-3, 48 h; outline: as §1
[19] = system: Hs-578T; assay: Antiproliferative activity against human HS578T cells after 48 hrs; type: functional; outline: as §1
[20] = system: SF-268; assay: Antiproliferative activity against human SF268 cells after 48 hrs; type: functional; conditions: SF-268, 48 h; outline: as §1
[21] = system: U-251; assay: Antiproliferative activity against human U251 cells after 48 hrs; type: functional; conditions: U-251, 48 h; outline: as §2
[22] = system: HOP-62; assay: Antiproliferative activity against human HOP62 cells after 48 hrs; type: functional; conditions: HOP-62, 48 h; outline: as §1
[23] = system: SK-MEL-5; assay: Antiproliferative activity against human SKMEL5 cells after 48 hrs; type: functional; conditions: SK-MEL-5, 48 h, read-out: Log LC50 (the source's name) (converted); outline: as §1
[24] = system: NCI-H226; assay: Antiproliferative activity against human NCI-H226 cells after 48 hrs; type: functional; conditions: NCI-H226, 48 h; outline: as §1
[25] = system: NCI-H322M; assay: Antiproliferative activity against human NCI-H322M cells after 48 hrs; type: functional; outline: as §1
[26] = system: MCF7; assay: Drug level in human MCF7 cells at 10 uM per 10^6 cells after 0.5 hrs; type: ADME, cell-based; conditions: mcf7, 0.5 h
Outline: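 MCF7 cells kept in RPMI 1640 with 10% fetal calf serum at 37 °C, 5% CO2, then treated with 10 μM analog. Intracellular analog measured over time by HPLC-MS in positive-ion MRM mode. Quantified against calibration curves made by spiking an artificial matrix with standards plus internal standard, using analyte/IS peak-area ratios and linear regression. Reported as pmol per 1×10^6 cells.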

[27] = system: UO-31; assay: Antiproliferative activity against human UO31 cells after 48 hrs; type: functional; conditions: UO-31, 48 h; outline: as §2
[28] = system: SF-295; assay: Antiproliferative activity against human SF295 cells after 48 hrs; type: functional; conditions: SF-295, 48 h; outline: as §1
[29] = Antiproliferative activity against human NCI-ADR-RES cells after 48 hrs; type: functional; outline: as §1
[30] = system: SW-620; assay: Antiproliferative activity against human SW620 cells after 48 hrs; type: functional; conditions: SW-620, 48 h; outline: as §2
[31] = read-out: Log LC50 (the source's name) (converted)

Compound: CCCCCCCCCCCCCCN[C@H](C)[C@@H](O)c1ccccc1.Cl
- GI50 [1]: 1.78 µM
- LC50 (50% net cell kill) [1]: 6.76 µM
- TGI ([1]; read-out: Log TGI (converted)): 3.47 µM
- GI50 [2]: 2.09 µM
- CC50 [2, 31]: 7.08 µM
- TGI ([2]; read-out: Log TGI (converted)): 3.89 µM
- GI50 [3]: 1.91 µM
- CC50 [3, 31]: 6.17 µM
- TGI ([3]; read-out: Log TGI (converted)): 3.39 µM
- GI50 [4]: 2.34 µM
- CC50 [4, 31]: 9.77 µM
- TGI ([4]; read-out: Log TGI (converted)): 4.79 µM
- GI50 [5]: 1.62 µM
- LC50 [5]: 6.03 µM
- TGI ([5]; read-out: Log TGI (converted)): 3.09 µM
- GI50 [6]: 1.74 µM
- CC50 [6, 31]: 5.75 µM
- TGI ([6]; read-out: Log TGI (converted)): 3.16 µM
- GI50 [7]: 1.12 µM
- LC50 [7]: 5.01 µM
- TGI ([7]; read-out: Log TGI (converted)): 2.4 µM
- GI50 [8]: 2.14 µM
- CC50 [8, 31]: 7.94 µM
- TGI ([8]; read-out: Log TGI (converted)): 4.07 µM
- GI50 [9]: 1.45 µM
- CC50 [9, 31]: 7.59 µM
- TGI ([9]; read-out: Log TGI (converted)): 3.31 µM
- GI50 [10]: 1.78 µM
- LC50 [10]: 5.75 µM
- TGI ([10]; read-out: Log TGI (converted)): 3.24 µM
- GI50 [11]: 1.86 µM
- CC50 [11, 31]: 5.75 µM
- TGI ([11]; read-out: Log TGI (converted)): 3.31 µM
- GI50 [12]: 1.62 µM
- LC50 [12]: 5.75 µM
- TGI ([12]; read-out: Log TGI (converted)): 3.09 µM
- GI50 [13]: 1.48 µM
- CC50 [13, 31]: 5.25 µM
- TGI ([13]; read-out: Log TGI (converted)): 2.82 µM
- GI50 [14]: 2.29 µM
- CC50 [14, 31]: 7.76 µM
- TGI ([14]; read-out: Log TGI (converted)): 4.17 µM
- GI50 [15]: 1.78 µM
- CC50 [15, 31]: 6.17 µM
- TGI ([15]; read-out: Log TGI (converted)): 3.31 µM
- GI50 [16]: 1.86 µM
- CC50 [16, 31]: 6.46 µM
- TGI ([16]; read-out: Log TGI (converted)): 3.47 µM
- GI50 [17]: 1.95 µM
- CC50 [17, 31]: 5.75 µM
- TGI ([17]; read-out: Log TGI (converted)): 3.39 µM
- GI50 [18]: 1.86 µM
- LC50 [18]: 5.89 µM
- TGI ([18]; read-out: Log TGI (converted)): 3.31 µM
- GI50 [19]: 2.51 µM
- LC50 [19]: 46.8 µM
- TGI ([19]; read-out: Log TGI (converted)): 5.5 µM
- GI50 [20]: 1.78 µM
- LC50 [20]: 6.76 µM
- TGI ([20]; read-out: Log TGI (converted)): 3.47 µM
- GI50 [21]: 1.86 µM
- CC50 [21, 31]: 5.89 µM
- TGI ([21]; read-out: Log TGI (converted)): 3.31 µM
- GI50 [22]: 1.86 µM
- CC50 [22, 31]: 5.89 µM
- TGI ([22]; read-out: Log TGI (converted)): 3.31 µM
- CC50 [23]: 100 µM
- GI50 [24]: 1.86 µM
- CC50 [24, 31]: 7.08 µM
- TGI ([24]; read-out: Log TGI (converted)): 3.63 µM
- GI50 [25]: 1.91 µM
- CC50 [25, 31]: 5.89 µM
- TGI ([25]; read-out: Log TGI (converted)): 3.31 µM
- Drug uptake [26]: 3600 pmol
- GI50 [27]: 1.74 µM
- LC50 [27]: 5.89 µM
- TGI ([27]; read-out: Log TGI (converted)): 3.24 µM
- GI50 [28]: 1.82 µM
- LC50 [28]: 6.17 µM
- TGI ([28]; read-out: Log TGI (converted)): 3.39 µM
- GI50 [29]: 1.82 µM
- TGI ([29]; read-out: Log TGI (converted)): 3.55 µM
- GI50 [30]: 2.14 µM
- LC50 (concentration killing 50% of cells) [30]: 7.94 µM
- TGI ([30]; read-out: Log TGI (converted)): 4.17 µM
